Experimental data published in PMC9826232 (Chemmedchem, 2022).

Columns and labels:
HCT15 (G13D) = test: CellTiter-Glo cell viability assay, HCT15; format: cell-based; details: Homo sapiens, HCT-15, 72 h, read-out: Cellular activity IC50, HCT15 (G13D)
In short: (§1)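 Cells seeded, then held 24 h at 37 °C/5 % CO2 before test compound in DMSO was added at various concentrations. Plates were incubated a further 72 h at 37 °C, 5 % CO2, humidified. Controls were DMSO vehicle and 10 μM staurosporine. CellTiter-Glo reagent was added at equal volume to the medium, then 2 min shaking and 10 min at room temperature before luminescence (ATP) reading. IC50 from dose-response fit; plates accepted only if Z' ≥0.5, from 16 control values each.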

[1] = cited from earlier work
K‐Ras wild type protein = K‐Ras wild type protein (Homo sapiens, UniProt P01116); test: Nucleotide exchange assay; format: biochemical
In short: (§2)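 SOS1 (final 30.2 nM for G12D, 4.6 nM for wild type) and GTP (1 μM final) follow. Incubated overnight at room temperature, then GDP detection reagent for 1 h. Luminescence read; IC50 from sigmoidal curves.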

A549 (G12S) = test: CellTiter-Glo cell viability assay, A549; format: cell-based; details: Homo sapiens, A549, 72 h, read-out: Cellular activity IC50, A549 (G12S)
In short: as §1

NCI‐H441 (G12 V) = test: CellTiter-Glo cell viability assay, NCI-H441; format: cell-based; details: Homo sapiens, NCI-H441, 72 h, read-out: Cellular activity IC50, NCI‐H441 (G12 V)
In short: as §1

K‐Ras(G12D) = K‐Ras(G12D) (Homo sapiens, UniProt P01116, G12D); test: Nucleotide exchange assay; format: biochemical
In short: as §2

H358 (G12 C) = test: CellTiter-Glo cell viability assay, H358; format: cell-based; details: Homo sapiens, NCI-H358, 72 h, read-out: Cellular activity IC50, H358 (G12 C)
In short: as §1

[2] = Control assay for nucleotide exchange assay; details: 3 mM compound; percent of control
SNU‐1 (G12D) = test: CellTiter-Glo cell viability assay, SNU-1; format: cell-based; details: Homo sapiens, SNU1, 72 h, read-out: Cellular activity IC50, SNU‐1 (G12D)
In short: as §1

Sequence of K‐Ras(G12D) (P01116 1-188 isoform P01116-2 G12D): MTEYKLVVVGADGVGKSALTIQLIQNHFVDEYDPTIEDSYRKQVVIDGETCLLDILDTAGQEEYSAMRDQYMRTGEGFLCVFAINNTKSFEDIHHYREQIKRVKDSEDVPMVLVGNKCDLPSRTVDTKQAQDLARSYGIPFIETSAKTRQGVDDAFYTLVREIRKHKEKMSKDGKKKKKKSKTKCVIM
Sequence of K‐Ras wild type protein (P01116 1-188 isoform P01116-2): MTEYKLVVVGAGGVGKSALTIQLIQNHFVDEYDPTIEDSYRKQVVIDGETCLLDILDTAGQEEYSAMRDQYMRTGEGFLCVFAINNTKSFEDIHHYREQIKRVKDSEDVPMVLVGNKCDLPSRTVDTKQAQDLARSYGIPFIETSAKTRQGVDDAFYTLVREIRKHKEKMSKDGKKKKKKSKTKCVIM

IC50 (HCT15 (G13D)): 18.9 ± 0.6 µM
IC50 (K‐Ras wild type protein): 306 ± 49 µM
IC50 (A549 (G12S)): 16.1 ± 1.5 µM
IC50 (K‐Ras(G12D)): 236 ± 46 µM
IC50 (H358 (G12 C)): 20.9 ± 0.8 µM
IC50 (SNU‐1 (G12D)): 16.7 ± 1.2 µM
Compound: O=[N+]([O-])c1ccc(NN=C(c2ccc(O)cc2)c2ccc(O)cc2)c([N+](=O)[O-])c1 [7 a, 4,4′‐((2‐(2,4‐Dinitrophenyl)hydrazinylidene)methylene)diphenol]
tolerability [1]: well tolerated
IC50 (NCI‐H441 (G12 V)): 22.8 ± 4.2 µM
WT %CRTL (3 mM) [2]: 26%
